From ChEMBL document CHEMBL1125210, “Benzylated 1,2,3-triazoles as anticoccidiostats” (J Med Chem, 1991) come the findings set out here.

The species entered for data set [1] is Gallus gallus. The data set is described as follows: The compound was tested for anti-coccidial activity in chicken against Eimeria praecox (DP-785) measured at dose 121 (ppm in diet). Type of data set: functional.
The species entered for data set [2] is Gallus gallus. The data set is described as follows: The compound was tested for anti-coccidial activity in chicken against Eimeria maxima (DP-776) measured at dose 121 (ppm in diet). Type of data set: functional.
For data set [3], the species on record is Gallus gallus. The experiment in a line: The compound was tested for anti-coccidial activity in chicken against Eimeria acervulina (DP-761) measured at dose 121 (ppm in diet). Type of data set: functional.
For data set [4], the species on record is Gallus gallus. The data set is described as follows: The compound was tested for anti-coccidial activity in chicken against Eimeria hagani (DP-786) measured at dose 121 (ppm in diet). Type of data set: functional.
The test system of a further data set is Eimeria acervulina. The experiment in a line: Anticoccidial activity in chicken against Eimeria acervulina. On the set-up: Reduction: concentration or dose not given beside the values. Type of data set: functional. Summed up: (§1)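 3-Day-old chicks infected separately with E. tenella or E. acervulina; test compound given mixed in the feed at the stated rates. Activity was scored as percent suppression of oocyst production versus infected, unmedicated controls. Toxicity was judged from average weight gain relative to uninfected controls.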

The species named for data set [5] is Gallus gallus. The experiment in a line: The compound was tested for anti-coccidial activity in chicken against Eimeria tenella (DP-761) measured at dose 121 (ppm in diet). Type of data set: functional. In short, it runs like this:
(§2)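 Test article mixed into the feed at the stated rates and given to 3-day-old chicks infected with […]. Each Eimeria species was inoculated separately. Activity was scored as percent suppression of oocyst output relative to infected, unmedicated controls. Toxicity was judged from average weight gain relative to uninfected controls.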

For the next data set, the system named is Eimeria tenella. The experiment in a line: Anticoccidial activity in chicken against E. tenella. Type of data set: functional. On the set-up: Reduction: concentration or dose not given beside the values. Summed up: as §1
For data set [6], the species on record is Gallus gallus. The data set is described as follows: The compound was tested for anti-coccidial activity in chicken against Eimeria brunetti (FS-103) measured at dose 121 (ppm in diet). Type of data set: functional.
The species entered for data set [7] is Gallus gallus. The data set is described as follows: The compound was tested for anti-coccidial activity in chicken against Eimeria mitis (LS-84) measured at dose 121 (ppm in diet). Type of data set: functional.
The species named for data set [8] is Gallus gallus. The data set is described as follows: The compound was tested for anti-coccidial activity in chicken against Eimeria brunetti (FS-103) measured at dose 60 (ppm in diet). Type of data set: functional.
The species named for data set [9] is Gallus gallus. The data set is described as follows: The compound was tested for anti-coccidial activity in chicken against Eimeria praecox (DP-785) measured at dose 30 (ppm in diet). Type of data set: functional.
The species named for data set [10] is Gallus gallus. The data set is described as follows: The compound was tested for anti-coccidial activity in chicken against Eimeria maxima (DP-776) measured at dose 45 (ppm in diet). Type of data set: functional.
The species named for data set [11] is Gallus gallus. The experiment in a line: The compound was tested for anti-coccidial activity in chicken against Eimeria maxima (DP-776) measured at dose 60 (ppm in diet). Type of data set: functional.
The species named for data set [12] is Gallus gallus. The experiment in a line: The compound was tested for anti-coccidial activity in chicken against Eimeria brunetti (FS-103) measured at dose 7.5 (ppm in diet). Type of data set: functional.
For data set [13], the species on record is Gallus gallus. The data set is described as follows: The compound was tested for anti-coccidial activity in chicken against Eimeria praecox (DP-785) measured at dose 60 (ppm in diet). Type of data set: functional.
For data set [14], the species on record is Gallus gallus. The data set is described as follows: The compound was tested for anti-coccidial activity in chicken against Eimeria brunetti (FS-103) measured at dose 45 (ppm in diet). Type of data set: functional.
The species named for data set [15] is Gallus gallus. The experiment in a line: The compound was tested for anti-coccidial activity in chicken against Eimeria brunetti (FS-103) measured at dose 15 (ppm in diet). Type of data set: functional.
Data set [16] is filed under the species Gallus gallus. The data set is described as follows: The compound was tested for anti-coccidial activity in chicken against Eimeria necatrix (Aquet) measured at dose 45 (ppm in diet). Type of data set: functional.
The species entered for data set [17] is Gallus gallus. The data set is described as follows: The compound was tested for anti-coccidial activity in chicken against Eimeria necatrix (Aquet) measured at dose 7.5 (ppm in diet). Type of data set: functional.
The species named for data set [18] is Gallus gallus. The experiment in a line: The compound was tested for anti-coccidial activity in chicken against Eimeria acervulina (DP-761) measured at dose 30 (ppm in diet). Type of data set: functional.
For data set [19], the species on record is Gallus gallus. The data set is described as follows: The compound was tested for anti-coccidial activity in chicken against Eimeria acervulina (DP-761) measured at dose 60 (ppm in diet). Type of data set: functional.
The species entered for data set [20] is Gallus gallus. The experiment in a line: The compound was tested for anti-coccidial activity in chicken against Eimeria tenella (DP-761) measured at dose 15 (ppm in diet). Type of data set: functional. In short, it runs like this: as §2
For data set [21], the species on record is Gallus gallus. The experiment in a line: The compound was tested for anti-coccidial activity in chicken against Eimeria maxima (DP-776) measured at dose 15 (ppm in diet). Type of data set: functional.
The species named for data set [22] is Gallus gallus. The experiment in a line: The compound was tested for anti-coccidial activity in chicken against Eimeria brunetti (FS-103) measured at dose 30 (ppm in diet). Type of data set: functional.
The species named for data set [23] is Gallus gallus. The experiment in a line: The compound was tested for anti-coccidial activity in chicken against Eimeria acervulina (DP-761) measured at dose 7.5 (ppm in diet). Type of data set: functional.
The species entered for data set [24] is Gallus gallus. The data set is described as follows: The compound was tested for anti-coccidial activity in chicken against Eimeria praecox (DP-785) measured at dose 15 (ppm in diet). Type of data set: functional.
The species named for data set [25] is Gallus gallus. The experiment in a line: The compound was tested for anti-coccidial activity in chicken against Eimeria maxima (DP-776) measured at dose 7.5 (ppm in diet). Type of data set: functional.
The species named for data set [26] is Gallus gallus. The experiment in a line: The compound was tested for anti-coccidial activity in chicken against Eimeria tenella (DP-761) measured at dose 60 (ppm in diet). Type of data set: functional. In short, it runs like this: as §2
For data set [27], the species on record is Gallus gallus. The experiment in a line: The compound was tested for anti-coccidial activity in chicken against Eimeria maxima (DP-776) measured at dose 30 (ppm in diet). Type of data set: functional.
The species entered for data set [28] is Gallus gallus. The experiment in a line: The compound was tested for anti-coccidial activity in chicken against Eimeria acervulina (DP-761) measured at dose 15 (ppm in diet). Type of data set: functional.
The species entered for data set [29] is Gallus gallus. The experiment in a line: The compound was tested for anti-coccidial activity in chicken against Eimeria necatrix (Aquet) measured at dose 15 (ppm in diet). Type of data set: functional.
Data set [30] is filed under the species Gallus gallus. The data set is described as follows: The compound was tested for anti-coccidial activity in chicken against Eimeria tenella (DP-761) measured at dose 30 (ppm in diet). Type of data set: functional. In short, it runs like this: as §2
The species named for data set [31] is Gallus gallus. The data set is described as follows: The compound was tested for anti-coccidial activity in chicken against Eimeria necatrix (Aquet) measured at dose 30 (ppm in diet). Type of data set: functional.
The species named for data set [32] is Gallus gallus. The experiment in a line: The compound was tested for anti-coccidial activity in chicken against Eimeria acervulina (DP-761) measured at dose 45 (ppm in diet). Type of data set: functional.
The species entered for data set [33] is Gallus gallus. The data set is described as follows: The compound was tested for anti-coccidial activity in chicken against Eimeria tenella (DP-761) measured at dose 45 (ppm in diet). Type of data set: functional. Summed up: as §2
The species named for data set [34] is Gallus gallus. The experiment in a line: The compound was tested for anti-coccidial activity in chicken against Eimeria praecox (DP-785) measured at dose 7.5 (ppm in diet). Type of data set: functional.
Data set [35] is filed under the species Gallus gallus. The experiment in a line: The compound was tested for anti-coccidial activity in chicken against Eimeria tenella (DP-761) measured at dose 7.5 (ppm in diet). Type of data set: functional. Summed up: as §2
The species named for data set [36] is Gallus gallus. The experiment in a line: The compound was tested for anti-coccidial activity in chicken against Eimeria necatrix (Aquet) measured at dose 60 (ppm in diet). Type of data set: functional.
The species entered for data set [37] is Gallus gallus. The experiment in a line: The compound was tested for anti-coccidial activity in chicken against Eimeria praecox (DP-785) measured at dose 45 (ppm in diet). Type of data set: functional.
The species entered for data set [38] is Gallus gallus. The experiment in a line: The compound was tested for anti-coccidial activity in chicken against Eimeria tenella. Type of data set: organism-based. The settings on record: in vivo. Summed up: as §2
For data set [39], the species on record is Gallus gallus. The experiment in a line: The compound was tested for anti-coccidial activity in chicken against Eimeria acervulina. The settings on record: in vivo. Type of data set: organism-based. In short, it runs like this: as §1

Regarding `CC[C@@]1([C@@H]2O[C@@H]([C@H]3O[C@@](O)(CO)[C@H](C)C[C@@H]3C)C[C@@H]2C)CC[C@H]([C@]2(C)CC[C@]3(C[C@H](O)[C@@H](C)[C@@H]([C@@H](C)[C@@H](OC)[C@H](C)C(=O)O)O3)O2)O1` [MONENSIN], the Reduction in the data set listed under Gallus gallus [1] is 19%; in the data set filed under Gallus gallus [2], 73%; in the data set filed under Gallus gallus [3] it was 4%; in the data set filed under Gallus gallus [4], 19%; in the data set with Eimeria acervulina, 80%; in the data set listed under Gallus gallus [5], 100%. The Reduction in the data set on Eimeria tenella is on record as 80%; in the data set listed under Gallus gallus [6] it was 100%; in the data set listed under Gallus gallus [7] it was 72%.
With `NC(=O)c1nnn(Cc2cc(Cl)c(C(=O)c3ccc(Cl)cc3)c(Cl)c2)c1N` [CARBOXYAMIDOTRIAZOLE], the Reduction in the data set listed under Gallus gallus [8] is reported as 100%; in the data set filed under Gallus gallus [9], 100%; in the data set filed under Gallus gallus [10], 99.9%; in the data set filed under Gallus gallus [11], 99.9%; in the data set filed under Gallus gallus [12], 58%; in the data set listed under Gallus gallus [13], 100%. Also, the Reduction in the data set filed under Gallus gallus [14] amounted to 100%; in the data set filed under Gallus gallus [15] it was 95%; in the data set filed under Gallus gallus [16], 100%; in the data set filed under Gallus gallus [17], 12%; in the data set listed under Gallus gallus [18], 99.9%; in the data set filed under Gallus gallus [19], 99.9%. Besides, the Reduction turned out to be 83% in the data set listed under Gallus gallus [20]; 99.9% in the data set filed under Gallus gallus [21]; 100% in the data set listed under Gallus gallus [22]; 21% in the data set filed under Gallus gallus [23]; 98% in the data set listed under Gallus gallus [24]; 99.9% in the data set filed under Gallus gallus [25]. Further, the Reduction in the data set filed under Gallus gallus [26] was 99.9%; in the data set listed under Gallus gallus [27], 99.9%; in the data set filed under Gallus gallus [28], 98%; in the data set filed under Gallus gallus [29], 88%; in the data set on Eimeria acervulina it was 90%; in the data set filed under Gallus gallus [30], 98%. In addition, the Reduction in the data set listed under Gallus gallus [31] is on record as 100%; in the data set listed under Gallus gallus [32], 99.9%; in the data set filed under Gallus gallus [33], 99.9%; with Eimeria tenella it was 80%; in the data set listed under Gallus gallus [34], 72%; in the data set listed under Gallus gallus [35], 60%. The Reduction in the data set filed under Gallus gallus [36] and in the data set filed under Gallus gallus [37] was 100% each time.
For `NC(=O)c1c(N)nnn1Cc1cc(Cl)c(C(=O)c2ccc(Cl)cc2)c(Cl)c1`, the minimum effective dose in the data set listed under Gallus gallus [38] and in the data set listed under Gallus gallus [39] was over 500 ppm each time.
